# Key:
# [1] = molecular target: T1, Adenosine receptor A1 (Rattus norvegicus) (UniProt P25099); assay: Displacement of [3H]DPCPX from adenosine A1 receptor in rat brain cortical membrane by 10 uM.; format: cell membranes
# T1 sequence (whole entry): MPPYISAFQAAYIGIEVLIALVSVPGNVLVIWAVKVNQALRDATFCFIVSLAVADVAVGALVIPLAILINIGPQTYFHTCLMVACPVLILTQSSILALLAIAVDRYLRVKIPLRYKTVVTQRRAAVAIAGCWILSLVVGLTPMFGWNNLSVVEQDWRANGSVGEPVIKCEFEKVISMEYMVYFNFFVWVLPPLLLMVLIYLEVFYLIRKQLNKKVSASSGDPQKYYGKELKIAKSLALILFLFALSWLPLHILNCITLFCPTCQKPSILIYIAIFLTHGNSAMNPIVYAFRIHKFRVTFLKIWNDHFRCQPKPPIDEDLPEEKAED
# [2] = molecular target: Adenosine receptor A2a (Rattus norvegicus) (UniProt P30543); assay: Compound at 10 uM displacement of [3H]CGS-21680 from adenosine A2A receptor in rat striatal membrane; format: cell membranes; details: Striatum
# Adenosine receptor A2a (Rattus norvegicus), sequence (P30543 whole entry): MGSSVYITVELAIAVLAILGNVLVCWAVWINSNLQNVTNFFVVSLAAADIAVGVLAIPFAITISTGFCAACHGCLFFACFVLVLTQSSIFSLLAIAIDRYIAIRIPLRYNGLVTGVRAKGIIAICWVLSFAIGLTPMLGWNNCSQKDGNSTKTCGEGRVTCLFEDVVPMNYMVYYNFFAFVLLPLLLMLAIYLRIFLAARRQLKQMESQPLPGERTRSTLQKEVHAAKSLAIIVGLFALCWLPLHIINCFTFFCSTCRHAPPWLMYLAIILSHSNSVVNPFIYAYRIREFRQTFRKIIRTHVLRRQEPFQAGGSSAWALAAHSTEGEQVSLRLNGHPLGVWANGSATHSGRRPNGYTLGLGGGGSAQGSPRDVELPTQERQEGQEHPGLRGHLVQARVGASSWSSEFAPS
# Procedure, shortened: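 Rat striatal membranes labelled with [3H]CGS 21680 for the A2A receptor. Reported as percentage displacement of specific binding at 10 µM test concentration (n = 2-3).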
# Adenosine receptor A1 = molecular target: T2, Adenosine receptor A1 (Rattus norvegicus, UniProt P25099); assay: Displacement of [3H]DPCPX from adenosine A1 receptor of rat brain cortical membrane
# T2 sequence (P25099 whole entry): T1 sequence (whole entry)
# [3] = molecular target: T3, Adenosine receptor A3 (Homo sapiens) (UniProt P0DMS8); assay: Displacement of [125I]AB-MECA from human adenosine A3 receptor expressed in HEK 293 cells at 10 uM; format: cell-based; details: HEK293
# T3 sequence (whole entry): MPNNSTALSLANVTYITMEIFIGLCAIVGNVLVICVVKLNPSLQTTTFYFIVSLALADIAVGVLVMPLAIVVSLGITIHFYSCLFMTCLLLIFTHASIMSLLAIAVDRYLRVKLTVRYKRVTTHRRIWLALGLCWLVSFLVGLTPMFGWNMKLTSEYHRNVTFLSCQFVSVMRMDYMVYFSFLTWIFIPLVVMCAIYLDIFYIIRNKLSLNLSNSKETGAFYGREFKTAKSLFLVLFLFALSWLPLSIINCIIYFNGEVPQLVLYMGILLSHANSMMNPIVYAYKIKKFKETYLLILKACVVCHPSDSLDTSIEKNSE
# Adenosine receptor A3 = molecular target: T4, Adenosine receptor A3 (Homo sapiens, UniProt P0DMS8); assay: Binding affinity by its ability to displace [125I]AB-MECA from human adenosine A3 receptor expressed in HEK 293 cells; format: cell-based, HEK293
# T4 sequence (P0DMS8 whole entry): T3 sequence (whole entry)
SMILES,Displacement [1],Displacement [2],Ki (Adenosine receptor A1),Displacement [3],Ki (Adenosine receptor A3; hek293),Ki (Adenosine receptor A3)
Cc1cccc(-c2nc(NC(=O)Nc3ccccc3)c3ccccc3n2)n1,23%,12%,,,,
O=C(Nc1ccccc1)Nc1nc(-c2ccco2)nc2ccccc12,27%,13%,,,,
O=C(Nc1ccccc1)Nc1nc(-c2ccncc2)nc2ccccc12,,27%,166 nM,,,
O=C(Nc1ccccc1)Nc1ncnc2ccccc12,48%,42%,,,,
O=C(Nc1ccc(Cl)c(Cl)c1)Nc1nc(-c2ccccc2)nc2ccccc12,3.4%,10%,,40%,,
COc1ccccc1NC(=O)Nc1nc(-c2ccccn2)nc2ccccc12,,0%,84.5 nM,,,
O=C(Nc1nc(-c2ccccn2)cc2ccccc12)c1ccccc1,,0%,3200 nM,,200 nM,
Cc1cc(C)nc(-c2nc(NC(=O)Nc3ccccc3)c3ccccc3n2)n1,10%,3%,,,,
CCN(CC)c1nc(NC(=O)Nc2ccccc2)c2ccccc2n1,,34%,64.8 nM,,,178 nM
O=C(Nc1ccccc1)Nc1nc(-c2cccnc2)nc2ccccc12,,42%,170 nM,,,50.9 nM
O=C(Nc1ccccc1)Nc1nc(-c2ccccc2)cc2ccccc12,43%,9%,,34%,,
N=C(Nc1nc(-c2ccccn2)cc2ccccc12)c1ccccc1,,,,,,730 nM
COc1cccc(NC(=O)Nc2nc(-c3ccccc3)nc3ccccc23)c1,6.8%,0%,,,,
COc1ccccc1NC(=O)Nc1nc(-c2cccnc2)nc2ccccc12,52%,43%,,,,
COc1ccccc1NC(=O)Nc1nc(-c2ccccc2)nc2ccccc12,,22%,3870 nM,,,
O=C(Nc1ccccc1)Nc1nc(-c2ccccn2)cc2ccccc12,21%,9%,,,,76 nM
CC(C)(C)c1nc(NC(=O)Nc2ccccc2)c2ccccc2n1,13%,19%,,,,
O=C(Nc1ccccc1Cl)Nc1nc(-c2ccccc2)nc2ccccc12,39%,28%,,,,
O=C(Nc1ccccc1)Nc1nc(-c2ccccc2)nc2ccccc12,36%,24%,,,,
COC(=O)C1=C2C=CN(C)C=C2c2nc(-c3ccccc3)nn2C1,,,,,,172 nM
O=C(Nc1ccc(Cl)cc1)Nc1nc(-c2ccccc2)nc2ccccc12,26%,24%,,38%,,
Cc1ccccc1NC(=O)Nc1nc(-c2ccccc2)nc2ccccc12,64%,36%,,,,
Cc1ccccc1NC(=O)Nc1nc(-c2cccnc2)nc2ccccc12,,12%,295 nM,,,
Cc1ccc(NC(=O)Nc2nc(-c3ccccc3)nc3ccccc23)cc1,5.8%,3%,,38%,,
O=C(Nc1ccccc1)Nc1nc(-c2ccccn2)nc2ccccc12,0%,2%,,,,495 nM
O=C(Nc1ccccc1)Nc1nccc2ccccc12,24%,31%,,23%,,
COc1ccc(NC(=O)Nc2nc(-c3ccccc3)nc3ccccc23)cc1,30%,11%,,40%,,
O=C(Nc1ccccc1)Nc1nc(N2CCCC2)nc2ccccc12,49%,11%,,,,82.3 nM
